Hits are enriched below; roughly 1.8% of the tested compounds scored in any of these assays.
M4 PAM = human M4 muscarinic receptor positive allosteric modulators, primary screen, CHO-K1 cells, Fluo-8 calcium fluorescence; Muscarinic acetylcholine receptor M4 (Homo sapiens), P08173; CHO-K1 hM4/Gqi5, ACh EC20; 0% = ACh EC20, 100% = maximal ACh; activation, % at 3 µM; hit rate 0.4% among 360,000;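 active = activation above its plate's cutoff, the mean activation of sample wells plus 3 SD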
Target sequence (P08173 whole entry, looked up): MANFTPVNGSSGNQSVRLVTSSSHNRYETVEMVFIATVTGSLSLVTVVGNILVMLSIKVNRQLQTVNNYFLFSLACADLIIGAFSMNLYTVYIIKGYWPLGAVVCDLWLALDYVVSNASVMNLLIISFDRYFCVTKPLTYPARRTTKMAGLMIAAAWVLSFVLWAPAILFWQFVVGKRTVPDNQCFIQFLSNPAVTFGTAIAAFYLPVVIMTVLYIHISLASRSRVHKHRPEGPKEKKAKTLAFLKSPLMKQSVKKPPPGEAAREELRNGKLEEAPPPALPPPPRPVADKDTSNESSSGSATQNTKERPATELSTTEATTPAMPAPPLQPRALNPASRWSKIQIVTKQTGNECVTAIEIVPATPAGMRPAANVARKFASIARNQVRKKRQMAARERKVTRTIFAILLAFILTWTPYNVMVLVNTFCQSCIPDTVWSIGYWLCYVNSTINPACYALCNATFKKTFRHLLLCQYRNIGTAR
M4 antag = human M4 muscarinic receptor antagonists, primary screen, CHO cells, Fluo-8 calcium fluorescence; inhibition, % at 3 µM; hit rate 0.73% among 360,000; CHO-hM4 cells, ACh EC80; Muscarinic acetylcholine receptor M4 (Homo sapiens), P08173;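 active = inhibition above its plate's cutoff, the mean inhibition of sample wells plus 3 SD, cut at about 27% in these data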;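 note: 0% = acetylcholine EC80 with DMSO and 100% = DMSO without agonist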
CHRM5 antagonist = human M5 muscarinic receptor antagonists, primary screen, CHO cells, Fluo-8 calcium fluorescence. Muscarinic acetylcholine receptor M5 (Homo sapiens), P08912. CHO-hM5 cells, ACh EC80. inhibition, % at 3 µM. hit rate 0.59% among 360,000. AID 624040, 2012;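 active = inhibition above a per-plate cutoff, the mean of that plate's test compounds plus 3 SD, cut at about 27% in these data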;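 note: 0% = acetylcholine EC80 with DMSO and 100% = DMSO without agonist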
CHRM5 PAM = human M5 muscarinic receptor positive allosteric modulators, primary screen, CHO-K1 cells, Fluo-8 calcium fluorescence; activation, % at 3 µM; hit rate 0.3% among 360,000; Muscarinic acetylcholine receptor M5 (Homo sapiens), P08912; CHO-K1 hM5, ACh EC20 PAM; 0% = ACh EC20, 100% = ACh EC100;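 active = activation above the run cutoff, the mean activation of all test compounds plus 3 SD, cut at about 18% in these data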
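System: CHO-K1 cell line with stable human muscarinic M5 receptor expression | Also added: EC20 acetylcholine as agonist stimulus | Compound: One concentration, 3 µM final (nominal) | Timing: Fluo-8 loading 80 min at 37 °C plus 30 min room temperature | Measured by: Fluo-8 calcium dye fluorescence, kinetic read | Read-out basis: % activation, ACh-normalized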
CHRM5 agonist = human M5 muscarinic receptor agonists, primary screen, CHO-K1 cells, Fluo-8 calcium fluorescence. Muscarinic acetylcholine receptor M5 (Homo sapiens), P08912. CHO-K1 hM5 cells; 0% DMSO wells, 100% maximal acetylcholine response. hit rate 0.19% among 360,000. activation, % at 3 µM;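 active = activation above the run's mean over test compounds plus 3 SD, cut at about 23% in these data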;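 note: signal is peak over basal fluorescence ratio across the kinetic read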
M4 ag = human M4 muscarinic receptor agonists, primary screen, CHO-K1 cells, Fluo-8 calcium fluorescence | hit rate 0.14% among 360,000 | CHO-K1 hM4/Gqi5; vehicle 0%, full acetylcholine response 100% | activation, % at 3 µM | Muscarinic acetylcholine receptor M4 (Homo sapiens), P08173;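 active = activation above the run mean over all test wells plus 3 SD, cut at about 32% in these data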;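 note: peak over basal fluorescence ratio per well then scaled between controls; 0% = DMSO wells and 100% = acetylcholine at EC100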
* = called active by the depositor; ! = not confirmed by another sample.

SMILES	M4 PAM	M4 antag	CHRM5 antagonist	CHRM5 PAM	CHRM5 agonist	M4 ag
Cc1ccc(S(=O)(=O)N2CCCCC2c2cccnc2)c(C)c1C (configuration not stated)	-14.5	-3.5	2.9	-4.0	-7.4	1.5
CCCCCCCCCCCCCCCC[n+]1ccccc1	-16.0	44.6*	86.5*	-18.8	-2.1	0.0
O=C(Nc1ccccc1)Nc1ccc(Br)cc1F	-28.2	54.1*	28.0*	-19.0	0.5	7.1
CC(=O)c1c(C)[nH]c(C(=O)COc2cc(C)ccc2C(C)C)c1C	-8.2	39.0*	40.5*	-18.5	3.7	15.7
Cc1ccc2c(c1)cc1c(=O)n(CC(=O)NCCCc3ccccc3)nc(C)n12	-9.7	32.5*	4.5	-11.4	2.8	18.8
CC/C(=N/NC(=O)c1ccc2c(c1)OCO2)c1ccccc1O	1.3	-1.2	-7.9	12.0	2.4	0.8
Cc1n[nH]c(C)c1Cc1c(F)cccc1Cl	2.2	-1.9	26.2	27.8*	-9.6	4.3
FC(F)(F)c1cc(CCN2CCNC[C@@H]2CC2CCCCC2)cc(C(F)(F)F)c1	-8.1	29.1*	25.5	-39.4	-10.9	0.0
CCSc1nnc(NC(=O)NC(C)(C(F)(F)F)C(F)(F)F)s1	-6.1	4.8	14.2	-10.7	1.9	10.5
O=[N+]([O-])c1c(Nc2ccccc2O)ccc2nonc12	-8.4	8.0	-4.6	3.5	-2.1	1.6
COc1ccc(-c2cc3nc(NCCNC(C)=O)n(C)c(=O)c3s2)c(C)c1	9.9	-19.7	-6.3	1.4	0.3	2.4
Cc1ccc(C(=O)NCCn2cc(SCC(=O)Nc3cc(C)on3)c3ccccc32)cc1	-3.7	-24.8	1.1	-21.3	36.0*	12.9
O=C(/C=C/c1cccc(Cl)c1)c1ccc([N+](=O)[O-])o1	-5.3	28.6*	22.2	0.3	11.1	4.7
COc1ccc2c3c(cccc13)C(=O)CC2	-22.1	26.3	29.3*	-9.8	33.8*	78.5*
CC(C)(C)N1[C@@H](CC(=O)O)c2cc(C(F)(F)F)ccc2S1(=O)=O	9.3	-11.3	-4.3	2.9	3.2	0.9
N#Cc1c(N2CCOCC2)nsc1-c1ccccc1	-14.3	-3.6	9.6	-1.3	-0.6	0.7
CC(C(=O)Nc1ccccn1)N1C(=O)c2ccccc2S1(=O)=O (configuration not stated)	-0.9	5.4	-3.6	4.5	3.0	0.3
O=C(N[C@H]1C/C=C\C[C@H](CC(=O)N(CCO)Cc2ccccc2)C(=O)NC[C@H](c2ccccc2)OC1=O)OCC1c2ccccc2-c2ccccc21	10.7	-11.8	-9.0	5.6	-0.1	0.5
CCN(CC#CCC1(O)c2ccccc2-c2ccccc21)C(C)C	-14.0	34.8*	38.6*	-49.7	-14.3	1.3
Fc1cccc(NC(=S)NC2CCCCCCC2)c1	-6.0	-6.6	27.3*	-16.9	4.0	14.3
O=C1CC(N(O)c2ccccc2)C(=O)N1c1cc(Cl)cc(Cl)c1 (configuration not stated)	4.1	4.5	-9.7	-3.3	30.4*	1.2
CSC1=NSC2=NC(=O)/C(=C/c3coc4ccc(O)cc4c3=O)C(=N)N12	-8.0	20.2	28.1*	-4.9	52.5*	26.2
CCCCCCCN1C(N(C)C)=NC[C@@H]1Cc1ccccc1	-14.4	32.4*	9.2	-2.3	-11.5	3.0
COC(=O)[C@H](CCSC)NC(=O)NCCC1=CCCCC1	-0.3	9.3	35.0*	-20.7	-0.5	1.2
COc1ccc(C(=O)N2CCN(c3nc(C4CC4)nc4sc(C)c(C)c34)CC2)cc1	20.3*	-2.2	1.3	-1.0	-4.4	0.4

Screening data as filed in PubChem BioAssay.
